Key:
Protease = Protease (Human immunodeficiency virus 1, UniProt Q9YQ12); test: Inhibition of HIV1 protease using Abz-NleF*-6 as substrate preincubated for 5 to 10 mins followed by substrate addition measured after 1 hr by fluorometric assay
[1] = system: Human immunodeficiency virus; test: Antiviral activity against HIV1 […] infected in human MT2 cells by MTT assay; assay type: functional, organism-based; conditions: Human immunodeficiency virus 1, MT2
Outline: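 MT-2 human T-lymphoid cells infected with 100 TCID50 of HIV-1 LAI and cultured with each inhibitor. IC50 read by MTT assay. Run in triplicate. Values are means (±1 SD) from two independent experiments.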

[2] = system: Human immunodeficiency virus 1; test: Antiviral activity against multi-drug resistant HIV1B harboring protease L10I/L33I/M36I/M46I/F53L/K55R/I62V/L63P/A71V/G73S/V82A/L90M/I93L mutant infected in human MT4 cells by p24 assay; assay type: functional, organism-based; conditions: Human immunodeficiency virus 1, B
Outline: (§1)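 MT-4 cells (1×10^4) infected with 50 TCID50 of virus and cultured across a range of compound concentrations. Virus was wild-type HIV-1 NL4-3 or a multidrug-resistant variant (HIV-1B, HIV-1C, or DRV-resistant P20). IC50 from p24 assay. Run in triplicate. Values are means (±1 SD) from two independent experiments.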

[3] = system: Human immunodeficiency virus 1; test: Antiviral activity against multi-drug resistant HIV1C harboring protease L10I/I15V/K20R/L24I/M36I/M46L/I54V/I62V/L63P/K70Q/V82A/L89M mutant infected in human MT4 cells by p24 assay; assay type: functional, organism-based; conditions: Human immunodeficiency virus 1, C; outline: as §1
[4] = system: Human immunodeficiency virus 1; test: Antiviral activity against darunavir resistant HIV1 harboring protease L10I/I15V/K20R/L24I/V32I/M36I/M46L/L63P/A71T/V82A/L89M mutant at 20 passages infected in human MT4 cells by p24 assay; assay type: functional, organism-based; conditions: Human immunodeficiency virus 1, MT4; outline: as §1
[5] = system: Human immunodeficiency virus 1; test: Antiviral activity against wild type HIV1 NL4-3 infected in human MT4 cells by p24 assay; assay type: functional, organism-based; conditions: Human immunodeficiency virus 1, NL4-3, MT4
Outline: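 MT-4 cells (1×10^4) infected with 50 TCID50 of virus and cultured across a range of compound concentrations. IC50 from p24 assay. Run in triplicate. Values are means (±1 SD) from two independent experiments.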

Chain of Protease (Q9YQ12 whole entry): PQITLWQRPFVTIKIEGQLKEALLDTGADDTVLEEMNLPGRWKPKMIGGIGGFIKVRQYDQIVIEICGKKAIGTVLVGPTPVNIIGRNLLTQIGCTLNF

Row | SMILES | Ki (Protease) [nM] | IC50 [1] [nM] | IC50 [2] [nM] | IC50 [3] [nM] | IC50 [4] [nM] | IC50 [5] [nM]
1 | COc1ccc(S(=O)(=O)N(CC(C)C)C[C@@H](O)[C@H](CC23CC4CC(CC(C4)C2)C3)NC(=O)O[C@H]2CO[C@H]3OCCC[C@H]32)cc1 | 1.9 | 460 |  |  |  | 
2 | COc1ccc(S(=O)(=O)N(Cc2ccccc2)C[C@@H](O)[C@H](CC23CC4CC(CC(C4)C2)C3)NC(=O)O[C@H]2CO[C@H]3OCC[C@H]32)cc1 | 8.5 | 310 |  |  |  | 
3 | CC(C)CN(C[C@@H](O)[C@H](CC12CC3CC(CC(C3)C1)C2)NC(=O)O[C@H]1CCOC1)S(=O)(=O)c1ccc(N)cc1 | 3.4 | 580 |  |  |  | 
4 | COc1ccc(S(=O)(=O)N(C[C@@H](O)[C@H](CC23CC4CC(CC(C4)C2)C3)NC(=O)O[C@H]2CO[C@H]3OCC[C@H]32)c2ccccc2)cc1 | 1.1 |  |  |  |  | 
5 | COc1ccc(S(=O)(=O)N(CC(C)C)C[C@@H](O)[C@H](CC23CC4CC(CC(C4)C2)C3)NC(=O)O[C@@H]2CO[C@@H]3OCC[C@@H]32)cc1 | 1 |  |  |  |  | 
6 | CC(C)CN(C[C@@H](O)[C@H](Cc1ccccc1)NC(=O)O[C@H]1CO[C@H]2OCC[C@H]21)S(=O)(=O)c1ccc(N)cc1 |  |  | 43 | 30 | 87 | 
7 | COc1ccc(S(=O)(=O)N(CC(C)C)C[C@@H](O)[C@H](CC23CC4CC(CC(C4)C2)C3)NC(=O)O[C@H]2CO[C@H]3OCC[C@H]32)cc1 | 0.48 | 32 | > 1000 | 360 | > 1000 | 15
8 | COc1ccc(S(=O)(=O)N(CC(C)C)C[C@@H](O)[C@H](CC23CC4CC(CC(C4)C2)C3)NC(=O)O[C@@H]2CO[C@@H]3OCCC[C@@H]32)cc1 | 24 | > 1000 |  |  |  | 
9 | COc1ccc(S(=O)(=O)N(CC(C)C)C[C@@H](O)[C@H](CC23CC4CC(CC(C4)C2)C3)NC(=O)O[C@H]2CCOC2)cc1 | 0.54 | 39 | > 1000 | > 1000 | > 1000 | 460
10 | CC(C)CN(C[C@@H](O)[C@H](CC12CC3CC(CC(C3)C1)C2)NC(=O)O[C@H]1CO[C@H]2OCC[C@H]21)S(=O)(=O)c1ccc(N)cc1 | 0.73 | 60 |  |  |  | 
11 | COc1ccc(S(=O)(=O)N(CC(C)C)C[C@@H](O)[C@H](CC23CC4CC(CC(C4)C2)C3)NC(=O)O[C@@H]2CCOC2)cc1 | 2.8 |  |  |  |  | 
12 | CC(C)CN(C[C@@H](O)[C@H](Cc1ccccc1)NC(=O)O[C@H]1CCOC1)S(=O)(=O)c1ccc(N)cc1 |  |  | 860 | 430 | > 1000 | 17
